Active and inactive are the calls of the source. The calls are words filed in the database; no cut-off is given here.
Tests used:
Stomach [1] = assay: Biodistribution in CD1 mouse stomach at 175 to 200 kBq, iv after 1 hr; format: ADME, organism-based; details: in vivo
Outline: (§1)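 Female CD-1 mice (20-25 g, groups of 5) given the radioiodinated compound via tail vein, 175-200 kBq in saline (100 µL) with 0.1% Tween 20. Injected dose taken as syringe activity before minus after. Killed at 1 and 4 h; organs removed, weighed and gamma-counted. Values are % ID per total organ, mean ± SD.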

Liver [2] = assay: Biodistribution in CD1 mouse liver at 175 to 200 kBq, iv after 4 hrs; format: ADME, organism-based; details: in vivo; outline: as §1
Stomach [3] = assay: Biodistribution in CD1 mouse stomach at 175 to 200 kBq, iv after 4 hrs; format: ADME, organism-based; details: in vivo; outline: as §1
Liver [4] = assay: Biodistribution in CD1 mouse liver at 175 to 200 kBq, iv after 1 hr; format: ADME, organism-based; details: in vivo; outline: as §1
Thyroid gland [5] = assay: Biodistribution in CD1 mouse thyroid at 175 to 200 kBq, iv after 1 hr; format: ADME, organism-based; details: in vivo; outline: as §1
Serum = assay: Protein binding in human serum; format: ADME, cell-free
Outline: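 Radioiodinated tracer (≈370 kBq) incubated in 1 mL fresh human serum at 37 °C. Duplicate 100 µL samples taken at 15 min, 1, 2, 4 and 21 h. Proteins precipitated with 200 µL ethanol, cooled to 4 °C and centrifuged. Pellet washed with ethanol and gamma-counted. Pellet activity is expressed as % of total activity.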

Thyroid gland [6] = assay: Biodistribution in CD1 mouse thyroid at 175 to 200 kBq, iv after 4 hrs; format: ADME, organism-based; details: in vivo; outline: as §1
[7] = Partition coefficient, log P at pH 7.4; format: physicochemical; details: octanol/water
Outline: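 Shake-flask method with back-extraction. Radiotracer placed in mutually saturated octanol and PBS pH 7.4, vortexed and centrifuged (3000 rpm, 10 min, rt). Both phases gamma-counted. 0.5 mL of octanol re-extracted against an equal volume of PBS and counting repeated. log P is taken from the octanol/buffer count ratio.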

[8] = molecular target: Epidermal growth factor receptor (Homo sapiens) (UniProt P00533); assay: Inhibition of EGFR autophosphorylation in human A431 cells at 0.1 uM; format: cell-based; details: A-431
Epidermal growth factor receptor (Homo sapiens), sequence (P00533 whole entry): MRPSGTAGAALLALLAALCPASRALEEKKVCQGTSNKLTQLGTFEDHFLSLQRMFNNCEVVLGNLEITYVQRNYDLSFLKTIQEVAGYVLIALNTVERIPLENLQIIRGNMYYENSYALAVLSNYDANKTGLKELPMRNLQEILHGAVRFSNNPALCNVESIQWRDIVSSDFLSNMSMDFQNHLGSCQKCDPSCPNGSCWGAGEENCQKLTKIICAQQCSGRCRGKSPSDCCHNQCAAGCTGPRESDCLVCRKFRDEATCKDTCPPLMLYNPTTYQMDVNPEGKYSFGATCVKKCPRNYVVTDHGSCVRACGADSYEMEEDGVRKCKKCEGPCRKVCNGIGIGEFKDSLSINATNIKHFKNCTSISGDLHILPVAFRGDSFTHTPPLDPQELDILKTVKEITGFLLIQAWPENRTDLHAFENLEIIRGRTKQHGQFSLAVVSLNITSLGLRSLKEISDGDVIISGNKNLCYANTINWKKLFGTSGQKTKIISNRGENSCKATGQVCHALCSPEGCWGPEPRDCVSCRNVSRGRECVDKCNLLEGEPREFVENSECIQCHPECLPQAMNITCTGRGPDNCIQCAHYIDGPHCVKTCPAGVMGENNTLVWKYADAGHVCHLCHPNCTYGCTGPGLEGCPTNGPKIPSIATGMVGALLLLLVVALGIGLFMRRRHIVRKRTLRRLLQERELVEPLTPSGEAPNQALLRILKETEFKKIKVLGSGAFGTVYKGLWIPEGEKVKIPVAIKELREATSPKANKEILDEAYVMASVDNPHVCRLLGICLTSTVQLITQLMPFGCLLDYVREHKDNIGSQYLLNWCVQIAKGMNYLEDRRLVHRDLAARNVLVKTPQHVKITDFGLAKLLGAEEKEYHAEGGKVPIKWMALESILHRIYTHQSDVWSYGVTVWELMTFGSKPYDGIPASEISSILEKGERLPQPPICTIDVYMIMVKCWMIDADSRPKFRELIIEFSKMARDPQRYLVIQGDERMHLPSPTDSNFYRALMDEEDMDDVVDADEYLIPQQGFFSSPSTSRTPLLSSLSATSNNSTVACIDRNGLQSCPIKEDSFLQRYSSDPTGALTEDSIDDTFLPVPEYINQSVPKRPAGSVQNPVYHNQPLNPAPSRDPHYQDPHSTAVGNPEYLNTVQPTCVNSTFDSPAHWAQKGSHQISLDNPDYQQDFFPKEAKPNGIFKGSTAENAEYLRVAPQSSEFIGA
Outline: (§2)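 A431 cells grown to about 70% confluence, serum-starved 24 h, then given compound (0.1–5 µM) for 2 h and stimulated with EGF 20 ng/mL for 5 min. Lysates loaded at equal total protein (BCA), run on 8% SDS-PAGE and blotted to PVDF. Probed with anti-phosphotyrosine PY20 and an HRP anti-mouse secondary, detected by ECL. Bands quantified against controls with and without EGF, no drug.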

A-431 = assay: Growth inhibition of human A431 cells by MTT assay; format: functional, cell-based
Outline: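 A431 cells kept in high-glucose D-MEM with 10% foetal calf serum, 37 °C, 5% CO2. Plated at 3×10^3 cells/well and grown 24 h, then exposed to 1–50 µM compound (4 replicates) for 24, 48 and 72 h. MTT 1 mg/mL in phenol-red-free RPMI for 4 h, isopropanol solubilisation, A540 against 620 nm reference. % of untreated control plotted semi-log against concentration; IC50 read from the curve.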

[9] = molecular target: Epidermal growth factor receptor (Homo sapiens) (UniProt P00533); assay: Inhibition of EGFR autophosphorylation in human A431 cells at 1 uM; format: cell-based; details: A-431; outline: as §2

Row | SMILES | Drug uptake (Stomach [1]) [%ID] | Drug uptake (Liver [2]) [%ID] | Drug uptake (Stomach [3]) [%ID] | Drug uptake (Liver [4]) [%ID] | Drug uptake (Thyroid gland [5]) [%ID] | Activity (Serum) [%] | Drug uptake (Thyroid gland [6]) [%ID] | logD [7] | Activity [8] | IC50 (A-431) [nM] | inhibition [9] [%]
1 | O=C(CC[125I])Nc1ccc2ncnc(Nc3ccc(F)c(Cl)c3)c2c1 | 35.2 | 2.3 | 3.9 | 6.1 | 5.7 | 6 | 13.2 | 2.25 | – | – | –
2 | O=C(CCBr)Nc1ccc2ncnc(Nc3ccc(F)c(Cl)c3)c2c1 | – | – | – | – | – | – | – | – | Active | 3000 | 100
3 | Nc1ccc2ncnc(Nc3ccc(F)c(Cl)c3)c2c1 | – | – | – | – | – | – | – | – | – | 25000 | 95
4 | O=C(CCI)Nc1ccc2ncnc(Nc3ccc(F)c(Cl)c3)c2c1 | – | – | – | – | – | – | – | – | Active | 2000 | 100
